ChEMBL document CHEMBL1275449, “Potent in vitro antifungal activities of naturally occurring acetylenic acids” (Antimicrob Agents Chemother, 2008)
pIC50: −log10 of the molar value. In brackets after ≈: the same amount, converted by molar mass.

Assays:
KB = test: Cytotoxicity against human KB cells up to 32 uM by neutral red method; format: cell-based
Method in brief: (§1)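 Neutral red uptake cytotoxicity, top concentration 32 μM.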

Candida tropicalis = test: Antifungal activity against Candida tropicalis ATCC 750 after 48 hrs by CLSI method; format: functional, organism-based; details: ATCC 750, 48 h
Method in brief: (§2)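 Yeast suspensions made from 3-5 colonies off 24-72 h SD agar plates in saline. They were diluted by OD630 standard curve in RPMI 1640 (0.2% dextrose, 0.03% glutamine, 0.165 M MOPS, pH 7.0) to 1.5 × 10³ CFU/ml. Twofold dilutions (11 concentrations, 20% DMSO-saline) run in duplicate. OD530 read before and after 35°C, 48 h. Line values are top test concentrations; no-growth endpoints give MIC/MFC.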

Cryptococcus neoformans [1] = test: Antifungal activity against Cryptococcus neoformans ATCC 90113 after 72 hrs by CLSI method; format: functional, organism-based; details: ATCC 90113, 72 h
Method in brief: (§3)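 SD broth replaced RPMI because growth in RPMI was poor; other CLSI conditions were kept. Inoculum was 1.5 × 10³ CFU/ml from colonies on SD agar, checked by plating. Twofold serial dilutions (11 concentrations) in 20% DMSO-saline were tested in duplicate. OD530 was read before and after incubation at 35°C for 72 h. Percent growth gave IC50; the MIC is the lowest concentration with no detectable growth.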

Aspergillus niger = test: Antifungal activity against Aspergillus niger ATCC 16404 after 48 h by CLSI method; details: ATCC 16404, 48 h
[2] = system: Trichophyton mentagrophytes; test: Antifungal activity against Trichophyton mentagrophytes ATCC 9533 by CLSI method; format: functional, organism-based
Method in brief: (§4)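 Growth scraped from 1- to 6-week-old potato dextrose slants and filtered through Miracloth. Diluted in 5% Alamar blue-RPMI 1640 (MOPS pH 7.0) to 2.7 × 10⁴ CFU/ml. Eleven twofold dilutions in duplicate. Fluorescence at 544 nm excitation/590 nm emission read before and after 35°C, 5 days. IC50 fitted from percent growth. MIC taken as no detectable growth; MFC from clear or blue wells plated on PD agar.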

Candida albicans [3] = test: Antifungal activity against Candida albicans ATCC 200955 after 48 hrs by CLSI method; format: functional, organism-based; details: ATCC 200955, 48 h
Method in brief: (§5)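 CLSI broth microdilution. Colonies from 24–72 h SD agar suspended in saline and sized by OD630 standard curve. Inoculum 1.5 × 10³ CFU/ml (final) in RPMI 1640 (0.2% dextrose, 0.03% glutamine, 0.165 M MOPS, pH 7.0). Twofold dilutions (11 levels) from 20% DMSO-saline, in duplicate. 35°C for 48 h, OD530 read before and after. IC50 fitted from % growth. MIC: no detectable growth. MFC: subculture onto SD agar.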

Aspergillus flavus = test: Antifungal activity against Aspergillus flavus ATCC 204304 after 48 h by CLSI method; details: ATCC 204304, 48 h
Aspergillus fumigatus [4] = test: Antifungal activity against Aspergillus fumigatus ATCC 90906 after 48 h by CLSI method; details: ATCC 90906, 48 h
Candida parapsilosis = test: Antifungal activity against Candida parapsilosis ATCC 22019 after 48 hrs by CLSI method; format: functional, organism-based; details: Lodderomyces parapsilosis, ATCC 22019, 48 h; method in brief: as §2
Candida albicans [5] = test: Antifungal activity against Fluconazole resistant Candida albicans clinical isolate 1 after 48 hrs by CLSI method; format: functional, organism-based; method in brief: as §5
Candida albicans [6] = test: Antifungal activity against Candida albicans ATCC 32354 after 48 hrs by CLSI method; format: functional, organism-based; details: ATCC 32354, 48 h; method in brief: as §5
Aspergillus fumigatus [7] = test: Antifungal activity against Aspergillus fumigatus ATCC 204305 after 48 h by CLSI method; details: ATCC 204305, 48 h
Candida albicans [8] = test: Antifungal activity against Candida albicans ATCC 60193 after 48 hrs by CLSI method; format: functional, organism-based; details: ATCC 60193, 48 h; method in brief: as §5
LLC-PK1 = test: Cytotoxicity against pig LLC-PK1 cells up to 32 uM by neutral red method; format: cell-based, Sus scrofa; method in brief: as §1
Pichia kudriavzevii = test: Antifungal activity against Candida krusei ATCC 6258 after 48 hrs by CLSI method; format: functional, organism-based; details: ATCC 6258, 48 h
Method in brief: (§6)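 Candida inocula came from 24–72-h SD agar colonies suspended in saline. They were diluted by OD630 standard curve into RPMI 1640 (0.2% dextrose, 0.03% glutamine, 0.165 M MOPS, pH 7.0) to 1.5 × 10³ CFU/ml. Compounds were run as 11 twofold dilutions in 20% DMSO-saline, in duplicate, at 35°C for 48 h, with OD530 read before and after. Percent growth at the top concentration, IC50, MIC, and MFC (SD agar plating) were derived.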

Vero = test: Cytotoxicity against African green monkey Vero cells up to 32 uM by neutral red method; format: cell-based; details: chlorocebus sabaeus; method in brief: as §1
Nakaseomyces glabratus = test: Antifungal activity against Candida glabrata ATCC 90030 after 48 hrs by CLSI methodCandida glabrata; format: functional, organism-based; details: ATCC 90030, 48 h; method in brief: as §6
Trichophyton rubrum [9] = test: Antifungal activity against Trichophyton rubrum ATCC MYA-4438 by CLSI method; format: functional, organism-based; method in brief: as §4
[10] = system: Trichophyton mentagrophytes; test: Antifungal activity against Trichophyton mentagrophytes ATCC MYA-4439 by CLSI method; format: functional, organism-based; method in brief: as §4
BT-549 = test: Cytotoxicity against human BT549 cells up to 32 uM by neutral red method; format: cell-based; method in brief: as §1
Cryptococcus neoformans [11] = test: Antifungal activity against Cryptococcus neoformans ATCC 66031 after 72 hrs by CLSI method; format: functional, organism-based; details: ATCC 66031, 72 h; method in brief: as §3
SK-MEL = test: Cytotoxicity against human SK-MEL cells up to 32 uM by neutral red method; format: cell-based; method in brief: as §1
Candida albicans [12] = test: Antifungal activity against Candida albicans ATCC 90028 after 48 hrs by CLSI method; format: functional, organism-based; details: ATCC 90028, 48 h; method in brief: as §5
Candida albicans [13] = test: Antifungal activity against Candida albicans ATCC 14053 after 48 hrs by CLSI method; format: functional, organism-based; details: ATCC 14053, 48 h; method in brief: as §5
Candida albicans [14] = test: Antifungal activity against Fluconazole resistant Candida albicans clinical isolate 17 after 48 hrs by CLSI method; format: functional, organism-based; method in brief: as §5
SK-OV-3 = test: Cytotoxicity against human SKOV3 cells up to 32 uM by neutral red method; format: cell-based; method in brief: as §1
Trichophyton rubrum [15] = test: Antifungal activity against Trichophyton rubrum ATCC 10218 by CLSI method; format: functional, organism-based; method in brief: as §4

## CCCCCCCCCC#CCCCCC(=O)O
KB
  Activity: Non-toxic
Candida tropicalis
  pIC50: 4.53
  MFC: 99.1 µM (≈ 25 µg/mL)
  MIC: 74.3 µM (≈ 18.8 µg/mL)
Cryptococcus neoformans [1]
  pIC50: 4.28
Aspergillus niger
  pIC50: 4.00
[2]
  pIC50: 5.64
  MFC: 6.2 µM (≈ 1.56 µg/mL)
  MIC: 4.6 µM (≈ 1.16 µg/mL)
Candida albicans [3]
  pIC50: 4.32
  MIC: 198 µM (≈ 50 µg/mL)
Aspergillus flavus
  pIC50: 3.98
  MFC: 198 µM (≈ 50 µg/mL)
  MIC: 198 µM (≈ 50 µg/mL)
Aspergillus fumigatus [4]
  pIC50: 3.78
Candida parapsilosis
  pIC50: < 3.70
Candida albicans [5]
  pIC50: 4.39
  MIC: 99.1 µM (≈ 25 µg/mL)
Candida albicans [6]
  pIC50: 4.30
  MIC: 198 µM (≈ 50 µg/mL)
Aspergillus fumigatus [7]
  pIC50: 5.03
  MFC: 198 µM (≈ 50 µg/mL)
  MIC: 37.1 µM (≈ 9.36 µg/mL)
Candida albicans [8]
  pIC50: 4.07
LLC-PK1
  Activity: Non-toxic
Pichia kudriavzevii
  pIC50: 5.54
  MFC: 49.5 µM (≈ 12.5 µg/mL)
  MIC: 6.2 µM (≈ 1.56 µg/mL)
Vero
  Activity: Non-toxic
Nakaseomyces glabratus
  pIC50: < 3.70
Trichophyton rubrum [9]
  pIC50: 5.42
  MFC: 198 µM (≈ 50 µg/mL)
  MIC: 31 µM (≈ 7.82 µg/mL)
[10]
  pIC50: 5.41
  MFC: 12.4 µM (≈ 3.13 µg/mL)
  MIC: 9.3 µM (≈ 2.35 µg/mL)
BT-549
  Activity: Non-toxic
Cryptococcus neoformans [11]
  pIC50: 5.92
  MFC: 99.1 µM (≈ 25 µg/mL)
  MIC: 49.5 µM (≈ 12.5 µg/mL)
SK-MEL
  Activity: Non-toxic
Candida albicans [12]
  pIC50: 4.25
  MIC: 99.1 µM (≈ 25 µg/mL)
Candida albicans [13]
  pIC50: 4.09
Candida albicans [14]
  pIC50: 4.63
  MFC: 198 µM (≈ 50 µg/mL)
  MIC: 99.1 µM (≈ 25 µg/mL)
SK-OV-3
  Activity: Non-toxic
Trichophyton rubrum [15]
  pIC50: 5.06
  MFC: 24.8 µM (≈ 6.26 µg/mL)
  MIC: 24.8 µM (≈ 6.26 µg/mL)
